From PubChem BioAssay
FLuc stim CS: affects firefly luciferase, flagging false hits in luciferase stimulation screens. P08659. ATPlite luciferase biochemical, luminescence, 10 min; 0 = ATP-free wells, 1 = DMSO control. activation factor at 10 µM. 200,000 tested, under 10 active;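 active = luciferase activation factor, scaled between plate controls, of at least 2 with compound at 10 µM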
Target sequence (P08659 whole entry, looked up): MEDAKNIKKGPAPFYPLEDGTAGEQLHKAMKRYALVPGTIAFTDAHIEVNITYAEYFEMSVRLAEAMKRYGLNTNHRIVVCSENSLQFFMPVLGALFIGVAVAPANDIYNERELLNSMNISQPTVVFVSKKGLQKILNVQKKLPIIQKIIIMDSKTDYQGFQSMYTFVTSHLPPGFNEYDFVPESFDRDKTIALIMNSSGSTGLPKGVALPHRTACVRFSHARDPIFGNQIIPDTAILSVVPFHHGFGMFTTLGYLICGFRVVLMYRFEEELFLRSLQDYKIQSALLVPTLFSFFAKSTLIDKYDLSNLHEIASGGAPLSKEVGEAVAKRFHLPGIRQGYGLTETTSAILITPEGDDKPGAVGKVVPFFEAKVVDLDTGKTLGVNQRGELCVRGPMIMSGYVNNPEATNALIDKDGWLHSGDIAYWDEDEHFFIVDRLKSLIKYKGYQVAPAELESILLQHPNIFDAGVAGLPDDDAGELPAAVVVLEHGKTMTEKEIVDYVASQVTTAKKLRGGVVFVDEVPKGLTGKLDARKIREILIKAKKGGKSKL
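Material: Luciferase/luciferin reagent mix | Doses: Test compounds dosed from 2 mM stocks in 100% DMSO | Timing: 10 min incubation after luciferase reagent addition, room temperature | Measured by: Luminescence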
NF-kB expr up: raises NF-kB expression in human neuronal cells | NF-kB reporter expression; stronger effect = higher value | AID 1239 | fold change at 12.5 µM | actives 1.6% (n = 190,000); in the data active = fold change above about 3.3
FLuc inh counter: inhibits firefly luciferase, flagging false hits in luciferase inhibition screens; ATPLite firefly luciferase biochemical luminescence, 10 min; inhibition, % at 10 µM; actives 1.5% (n = 200,000); AID 1006; P08659;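 active = inhibition above about 50% when tested at 10 µM, limit read from the data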
APP 5'UTR act: APP 5'UTR luciferase reporter activation | SH-SY5Y APP 5'UTR luciferase reporter, luminescence; zero percent = DMSO vehicle wells | activation, % at 2 µM | actives 1% (n = 190,000);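 active = activation above a set limit, based on mean plus 3 SD of controls, cut at about 140% in these data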
APP transl inh: APP translation inhibition; actives 0.82% (n = 190,000); inhibition, % at 2 µM; AID 1285; SH-SY5Y APP 5'UTR-luciferase reporter, luminescence;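 active = inhibition above a set limit, derived from the sample mean plus 3 SD, cut at about 45% in these data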
STAT1 activator: activators of IFN-gamma induced STAT1 signaling. NIH 3T3 STAT1-luciferase reporter, luminescence; 100% = IFN-gamma alone, no compound. activation (% of control), % at 5.5 µM. actives 2.6% (n = 200,000). AID 932;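 active = activation above the screen-wide mean activation plus 3 SD, cut at about 130% in these data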;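 note: raw ratio to IFN-gamma control signal so 100% means no change and 0% no light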
* = called active by the depositor; · = not tested or not shown. Rows were chosen to be rich in hits. Some 4.8% of all compounds tested hit in one or more screens of this group.

SMILES	FLuc stim CS	NF-kB expr up	FLuc inh counter	APP 5'UTR act	APP transl inh	STAT1 activator
Cc1ccc(OCCCCN2CCCC(C)C2)c([N+](=O)[O-])c1 (configuration not stated)	1	1.31	-4.9	5.7	-5.7	97.5
Clc1ccccc1CSc1ncn(-c2ccccc2)n1	1	2.54	0.2	83.4	-83.4	130.7*
CCOC(=O)c1c(-c2ccccc2)nc2cc(C)ccn12	0.9	1.96	9.4	57.1	-57.1	133.3*
Cc1[nH]c2ccc(-c3nnc(SCC(=O)NCc4ccco4)n3Cc3ccccc3)cc2c1C	1	0.73	-1.8	-3.2	3.2	101.8
Cc1ccc(-n2nnc3c(SCC(=O)NCC4CCCO4)ncnc32)cc1 (configuration not stated)	0.4	1.16	55.1*	-7.9	7.9	104.8
COc1ccccc1NC(=S)N(Cc1ccco1)Cc1cc2cc(C)c(C)cc2[nH]c1=O	1.1	1.28	-6.8	-92.3	92.3*	92.3
Cc1ccc(S(=O)(=O)N2CCC(C(=O)Nc3nnc(-c4ccco4)s3)CC2)cc1	1	0.94	0.1	1.2	-1.2	103.1
Cc1ccnc(NC(=O)Nc2ccc3c(c2)OCO3)c1	0.4	4.87*	57.5*	143.8*	-143.8	146.0*
O=C(Nc1ccc2c(c1)OCCO2)c1ccc(Cl)c([N+](=O)[O-])c1	0.9	2.66	12.1	33.5	-33.5	104.5
CCn1ccc(C(=O)N2CCOCC2)n1	1	1.3	-4.3	11.3	-11.3	107.7
C=CCOc1ccc(/C=C/C(C)=N\O)cc1	0.4	4.19*	60.9*	91.6	-91.6	131.9*
Cc1ccc(OCC(=O)NCc2ccccn2)c(Br)c1	0.9	2.09	7.5	29.8	-29.8	140.8*
CS(=O)(=O)NCCn1ccc2ccccc21	1.1	1.21	-5.2	23.2	-23.3	99.6
O=C(Nc1ncccn1)c1ccc([N+](=O)[O-])cc1	1	1.11	0.0	2.8	-2.8	108.0
Cc1[nH]nc2c1C(c1cc(Br)cs1)C(C#N)=C(N)O2 (configuration not stated)	1	1.03	-2.4	-14.4	14.4	102.3
c1ccc(Nc2nc3ccccc3o2)cc1	0.4	5.26*	57.9*	133.1	-133.1	136.9*
O=C(c1ccc(-c2cccc(C(F)(F)F)c2)o1)N1CCOCC1	1	2.1	-0.8	12.6	-12.6	117.4
CN1CCN(c2ccc(C(=O)c3ccc(F)cc3)cc2)CC1	0.9	2.73	13.9	74.7	-74.7	135.8*
O=S(=O)(c1ccccc1)c1cnc(-c2ccccc2)nc1N1CCCCC1	1	1.63	-0.4	-4.7	4.7	144.9*
CCc1nnc2c3cnn(-c4ccccc4)c3ncn12	0.7	1.5	31.8	-0.4	0.4	132.7*
Cc1ccc(NC(=O)c2ccc(OC(=O)c3ccco3)cc2)cc1	1	2.77	-2.1	14.9	-14.9	133.8*
CCCCCCNc1c([N+](=O)[O-])cc(C)cc1[N+](=O)[O-]	·	·	·	10.0	-10.0	91.4
Cc1ccc(NC(=O)c2ccc(Cl)nc2)cc1	0.9	2.18	9.2	-2.9	2.9	130.6*
CN(C)CCNC(=O)c1ccc(Sc2ccc(Br)cc2)c([N+](=O)[O-])c1	1.1	1.02	-6.5	-19.4	19.4	96.9
COCCCNC(=O)C1CCC(CNS(=O)(=O)c2ccc(C)cc2)CC1 (configuration not stated)	1	1.52	-2.6	23.0	-23.0	105.0
SMILES	FLuc stim CS	NF-kB expr up	FLuc inh counter	APP 5'UTR act	APP transl inh	STAT1 activator
Cc1cccc(C)c1OCCNC(=O)C(=O)NCc1ccco1	1	1.09	-2.5	-84.8	84.8*	97.8
Cc1cc(NC(=O)c2cccc(F)c2)ncc1NC(=O)c1ccco1	0.9	3.64*	11.8	139.5*	-139.5	117.8
Cc1cc(C)nc(NC(=O)C2c3ccccc3Oc3ccccc32)n1	1.1	1.09	-5.1	-1.2	1.2	98.1
O=C(CSc1nnc(-c2ccco2)c(-c2ccco2)n1)Nc1ccccc1	1	0.96	4.7	-50.1	50.1*	91.3
N/C(=N\OC(=O)COc1ccc(Br)cc1)c1ccncc1	1	1.37	-0.9	40.9	-40.9	102.1
COC(=O)c1ccc(Oc2cc(C)nc(-n3nc(C)cc3C)n2)cc1	1.1	3.89*	-8.9	-93.5	93.5*	95.7
COc1ccc(/C=C/C(=O)c2c(C)nc3ccccn23)cc1	0.8	1.71	19.4	106.5	-106.5	140.9*
CCNc1nc(C)c2cc(Br)c(=O)n(CC)c2n1	1	1.62	-3.2	-17.0	17.0	138.7*
CCOc1ccc(-c2nnc(-c3cccs3)o2)cc1OCC	1	2.12	4.4	62.5	-62.5	123.7
Cc1nnc(NC(=O)c2ccc3ccccc3n2)s1	0.6	2.11	36.3	40.2	-40.2	138.2*
O=C(Cc1nnc(NC(=O)Nc2ccccc2)s1)NCc1ccccc1	1.1	1.41	-5.9	12.7	-12.7	100.6
N#Cc1c(-c2ccccc2)nc(-c2ccncc2)[nH]c1=O	1	1.65	0.4	-68.7	68.7*	103.9
O=c1cc(CN2CCN(S(=O)(=O)c3ccc4ccccc4c3)CC2)nc2sccn12	1.1	0.88	-7.1	1.1	-1.1	99.2
COC(=O)C1CCN(C(=O)CSc2ccccc2)CC1	1.1	1.16	-6.3	-9.6	9.6	103.1
CNC(=O)C(=O)NCCCN1CCOCC1	1	1.16	0.1	-0.3	0.3	93.1
Fc1cccc(/C=N/N=C/c2cccc(F)c2)c1	1	1.12	4.8	37.9	-37.9	146.9*
COC(=O)c1cnn(-c2nc(OC)cc(OC)n2)c1C	1.1	1.27	-5.2	4.0	-4.0	97.2
CC(C)CCNC(=O)NC(=O)CSc1nnc(-c2ccccc2Br)o1	1.1	1.2	-7.0	15.9	-15.9	100.3
Cc1ccc(OCCn2cnc3ccccc3c2=O)c([N+](=O)[O-])c1	1	1.86	-1.4	104.9	-105.0	136.4*
Fc1ccc(-c2ncc3ccccn23)cc1	1	1.26	4.5	2.2	-2.2	105.1
C/C(=N/NC(=O)c1ccoc1C)c1ccc(NC(=O)C2CCCC2)cc1	1.1	1.16	-6.6	161.1*	-161.1	136.3*
